Screening data from PubChem.
Only some compounds are listed: those with a hit (about 2.3% of all), similar ones and a draw of the others.
ADAM17 inh – inhibitors of human ADAM17; P78536; recombinant ADAM17, EDANS/DABCYL FRET peptide cleavage; inhibition, % at 6.95 µM; hit rate 0.83% among 370,000; AID 720648;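 active = inhibition above the mean of compounds lying between control limits plus 3 SD, set per campaign, cut at about 8.5% in these data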
Target sequence (P78536 215-824 limits assumed): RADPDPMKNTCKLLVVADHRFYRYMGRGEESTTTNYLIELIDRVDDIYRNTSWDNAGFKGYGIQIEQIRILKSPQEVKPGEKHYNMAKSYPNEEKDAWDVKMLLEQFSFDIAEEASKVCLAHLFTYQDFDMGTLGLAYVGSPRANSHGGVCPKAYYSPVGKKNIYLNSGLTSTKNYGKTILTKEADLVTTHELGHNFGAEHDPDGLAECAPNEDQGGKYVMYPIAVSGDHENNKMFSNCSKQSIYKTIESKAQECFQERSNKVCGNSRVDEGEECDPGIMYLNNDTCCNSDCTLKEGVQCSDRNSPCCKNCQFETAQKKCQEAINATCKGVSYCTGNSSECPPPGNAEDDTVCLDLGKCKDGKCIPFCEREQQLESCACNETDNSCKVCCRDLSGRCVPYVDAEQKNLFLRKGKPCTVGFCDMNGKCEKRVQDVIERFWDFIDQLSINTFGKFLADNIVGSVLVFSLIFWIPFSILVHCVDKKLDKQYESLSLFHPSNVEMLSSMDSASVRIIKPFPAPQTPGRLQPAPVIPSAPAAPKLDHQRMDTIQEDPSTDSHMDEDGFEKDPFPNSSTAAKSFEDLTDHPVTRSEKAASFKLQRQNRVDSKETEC
ADAM10 inh – inhibits human ADAM10. recombinant ADAM10, EDANS/DABCYL FRET peptide cleavage, 3 h. inhibition, % at 7 µM. hit rate 0.62% among 370,000. AID 720582;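 active = inhibition above a per-campaign cutoff equal to the mean of compounds falling between control-based bounds plus 3 SD, cut at about 20% in these data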
Tb MetRS inh – blocks T. brucei methionyl-tRNA synthetase activity; purified T. brucei MetRS, ATP depletion, Kinase-Glo luminescence; inhibition, % at 11.9 µM; hit rate 0.4% among 360,000;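 active = inhibition above a per-plate cutoff of the control wells' mean inhibition plus 3 SD, cut at about 5.5% in these data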
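Measured by: Kinase-Glo luciferase luminescence reporting remaining unconsumed ATP. Material: purified T. brucei MetRS enzyme. Doses: 11.9 µM compound single dose, 0.9% DMSO. Medium: HEPES buffer containing pyrophosphatase, BSA, spermine, DTT. Times: 15 min preincubation, 2 h reaction, all 25 °C. Reagent: methionine, ATP and bulk E. coli tRNA.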
PLC-gamma1 inh – PLC-gamma1 (human) inhibition, primary screen. hit rate 0.84% among 370,000. purified PLC-gamma1, fluorogenic substrate, fluorescence. inhibition, % at 12.2 µM. P19174; in the data active = inhibition above about 9.5%
PLC-beta3 inh – blocks human PLC-beta3 enzyme activity; Purified PLC-beta3, fluorogenic substrate, fluorescence; inhibition, % at 12.2 µM; hit rate 0.18% among 370,000; AID 720704
PLCg1 ctr – inhibits human PLC-gamma1 in PLC-beta3 counter-screen | shares compounds with PLC-gamma1 inh | hit rate 3.1% among 3,300 | purified PLC-gamma1, fluorogenic substrate, fluorescence | AID 743258 | inhibition, % at 12.3 µM; in the data active = inhibition above about 9.5%
PLCbeta3 conf – human PLC-beta3 inhibition, confirmation. shares compounds with PLC-gamma1 inh. purified PLC-beta3, fluorogenic substrate fluorescence. inhibition, % at 12.3 µM. hit rate 1% among 3,300
Hits are given with their value; – = inactive; · = no result shown. Rule as the data show it, unless noted: active = inhibition above about 11%; inactive = the rest.

SMILES	ADAM17 inh	ADAM10 inh	Tb MetRS inh	PLC-gamma1 inh	PLC-beta3 inh	PLCg1 ctr	PLCbeta3 conf
c1ccc([C@H]2CNCCN2CCc2cccc3ccccc23)cc1	–	–	–	12	–	–	–
CC(C)c1ccc(C(=O)Nc2ccc(S(=O)(=O)NC3=NCCCCC3)cc2)cc1	–	–	–	–	–	·	·
O=C(NC1CCCC1)[C@@H]1CCCN1C(=O)[C@@H](NC(=O)N1CCOCC1)C1CCCCC1	–	–	·	–	–	·	·
C[N+](C)(C)CCOC(N)=O	–	–	–	11	–	–	–
COc1ccccc1NS(=O)(=O)c1cccc(C(=O)OCC(=O)NC2CC2)c1	–	–	–	–	–	·	·
CCOC(=O)Nc1cc(=O)c([N+](=O)[O-])c(N)[nH]1	–	–	·	–	13	–	–
COc1cc(/C=N/NC(=O)Cc2ccccc2)cc([N+](=O)[O-])c1O	–	–	–	–	–	·	·
Cc1nnc(N/N=C/c2ccc(Br)cc2)n1N	–	–	–	–	–	·	·
Cc1ccc(/C=N/Nc2nncn2N)cc1	–	–	–	11	–	–	–
O=c1cc2c(=O)oc3cc(O)c(O)oc3c2c(O)c1O	–	–	–	33.1	–	–	–
C=CCn1c(SCC(=O)Nc2ccccc2C)nnc1-c1ccncc1	–	–	–	–	–	·	·
O=C(NCc1ccc(F)cc1)c1cc(C2CCCCN2C(=O)c2ccc3c(c2)CCO3)on1 (stereo unspecified)	–	–	–	–	–	·	·
CC(C)C(=O)N1CCC(Oc2cccnc2)CC1	–	–	·	–	–	·	·
O=[N+]([O-])c1ncn(Cc2c(Cl)cccc2Cl)n1	–	–	–	–	–	·	·
CCOC(=O)c1sc(NC(=O)C2CC2)cc1C	–	–	–	11	–	–	–
c1cncc(-c2ccnc3ncnn23)c1	–	–	–	–	–	·	·
Cc1noc(/C=C/N(C)C)c1S(=O)(=O)N1CCCC(C(=O)NCc2cccs2)C1 (stereo unspecified)	–	–	–	–	–	·	·
CCn1cc(C(=O)OCc2ccccc2)c(=O)c2ccc(C)nc21	–	–	–	–	–	·	·
O=[N+]([O-])c1ccc(Sc2ncccn2)c([N+](=O)[O-])c1	–	–	–	12	–	10	–
CCOC(=O)[C@]12CCCCC/C=C\1N(Cc1ccc(OC)cc1)C(=O)[C@H]2CC(=O)NCc1ccc(OC)c(OC)c1	–	–	·	–	–	·	·
CCn1c(=O)c([N+](=O)[O-])c(N2CCSCC2)c2ccccc21	–	–	–	12	–	–	–
C=CCC1NS(=O)(=O)O[C@H](CCCC)[C@@H]1O (stereo partly specified)	–	–	–	–	–	·	·
Cc1cc(C)c(CSc2nnnn2-c2ccc(C(=O)O)cc2)c(C)c1	–	–	–	12	–	–	–
O=C(NCc1ccc2c(c1)OCO2)Nc1ccc([N+](=O)[O-])cc1	–	–	–	11	–	–	–
O=C(CN1C(=O)NC(c2ccccc2)(c2ccccc2)C1=O)N1CCCCC1	–	–	–	–	–	·	·
SMILES	ADAM17 inh	ADAM10 inh	Tb MetRS inh	PLC-gamma1 inh	PLC-beta3 inh	PLCg1 ctr	PLCbeta3 conf
CC(C)NS(=O)(=O)c1ccc(CCC(=O)NCc2ccc3c(c2)OCO3)cc1	–	–	–	–	–	·	·
COC(=O)[C@H]1C[C@@]2(O)CN(S(=O)(=O)c3ccc(C)cc3)C[C@@]2(OC(=O)NC2CCCC2)C[C@H]1C(=O)OC	–	–	–	9.7	–	–	–
CCS(=O)(=O)c1ccc2oc(Nc3ccc(OC)cc3)nc2c1	–	–	–	–	–	·	·
C=C1[C@@H](OC(C)=O)C=C[C@@]2(C)C=CC(=O)[C@@](C)(OC(C)=O)[C@@H]2[C@@H](OC(C)=O)[C@]2(O)[C@@H](C)C(=O)O[C@H]2[C@H]1Cl	–	–	–	–	–	·	·
NS(=O)(=O)c1ccc(NC(CNS(=O)(=O)c2ccccc2)c2ccccc2)cc1 (stereo unspecified)	–	–	–	–	–	·	·
CCOC1=C2[C@@H](CN(S(=O)(=O)c3ccc(C)cc3)[C@H]2c2ccc(Cl)cc2)[C@H]2C(=O)N(c3ccccc3)C(=O)[C@H]2C1	–	–	–	–	–	·	·
COC(=O)[C@]12C[C@H](CC(=O)NCCC(C)C)C(=O)N(Cc3ccc(Cl)cc3Cl)C1=C[C@H](C1CCCC1)O[C@@H]2C	–	–	·	11	–	–	–
CC(=NNc1cc(C)c2cc(C)ccc2n1)c1ccccn1	–	–	·	–	–	·	·
COc1ccc(C#Cc2ccc3c(c2)O[C@@H](CN(C)C(=O)Nc2cccc(OC)c2)[C@H](C)CN([C@@H](C)CO)S3(=O)=O)cc1	–	–	–	–	–	·	·
CC(C)(C)c1ccc(S(=O)(=O)NC(=O)C2(C)CCN2C(=O)Cc2ccccc2Cl)cc1 (stereo unspecified)	–	–	–	–	–	·	·
COc1cc(S(=O)(=O)Nc2ccc(C)cc2)ccc1NC(=O)c1ccncc1	–	–	–	12	–	–	–
O=S(=O)(c1ccccc1)c1cnn(-c2ccccc2)c1-c1ccc(Cl)cc1	–	–	–	–	20	–	17
CS(=O)(=O)N1CCN(c2ccccc2NC(=S)NC(=O)c2cccs2)CC1	–	–	–	–	–	·	·
COc1ccc(CNC(=O)CCn2c(C)csc2=O)cc1	–	–	–	11	–	–	–
CC(NC(=O)C(c1ccccc1)c1ccccc1)c1ccccc1 (stereo unspecified)	–	–	–	16	–	–	–
COc1ccc(N2CCN(C3CCCN(C(=O)CN4CCCC4=O)C3)CC2)cc1 (stereo unspecified)	–	–	–	9.8	–	–	–
CC(C)=CCN1CCN(Cc2cc(CC(C)C)n[nH]2)CC1CCO (stereo unspecified)	–	–	–	9.6	–	–	–
O=C(Nc1nc(-c2ccncc2)cs1)c1ccc(S(=O)(=O)N2CCOCC2)cc1	–	–	–	13.3	–	–	–
Nc1[nH]c(C(=O)c2ccccc2)c(-c2ccc(Br)cc2)c1C(=O)NC1CCCCC1	–	–	–	–	–	·	·
O=C1/C(=C\c2cccs2)N=C(c2cccs2)N1Nc1ccccc1	–	–	–	–	–	·	·
CC(C)CN1C(=O)C(=O)N(CC(=O)Nc2cc(Cl)ccc2Oc2ccccc2)C1=O	–	–	–	20	–	–	–
CCn1nc(C)c([N+](=O)[O-])c1C(=O)NNC(=O)c1ccc(Cl)cc1	–	–	–	–	–	·	·
CC(=O)c1ccc(NS(=O)(=O)c2ccc([N+](=O)[O-])cc2)cc1	–	–	–	–	17	–	–
COc1cc(/C=C2\SC(=S)N(NS(=O)(=O)c3ccc(C)cc3)C2=O)ccc1O	–	–	–	–	–	·	·
CCn1c(SCC(=O)Nc2ccc(OC)c(OC)c2)nnc1-c1cccs1	–	–	–	12	–	–	–
CCOC(=O)[C@]12CCCCC/C=C\1N(Cc1ccc(OC)cc1)C(=O)[C@H]2CC(=O)NCc1cccs1	–	–	·	9.5	–	–	–
CCCCn1c(SCC(=O)Nc2cc(C)on2)nnc1-c1cccs1	–	–	–	–	–	·	·
CC(C)[C@@H]1Cc2[nH]n(C)c(=O)c2[C@H](c2ccc(F)cc2)O1	–	–	–	–	–	·	·
Cc1ccc(S(=O)(=O)N(C)CCCC(=O)N2CCN(C=O)CC2)cc1	–	–	–	10	11	–	–
